# According to ChEMBL document CHEMBL3853270, “Influence of Birch Bark Triterpenes on Keratinocytes and Fibroblasts from Diabetic and Nondiabetic Donors” (2016):
# The source made the active and inactive calls. No cut-off for these calls is given here.
# Assays:
# [1] = test system: Fibroblast; test: Effect on antiinflammatory related gene expression in diabetic adult human primary fibroblasts assessed as SOCS3 mRNA levels at 9.81 uM after 6 hrs by qPCR analysis; assay type: functional
# In short: (§1)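 Primary dermal fibroblasts from one nondiabetic young, one nondiabetic adult and one diabetic adult donor; 320 000 cells per sample, 6 h at 1.96 or 9.81 μM. RNA measured on a high-throughput qPCR chip. Fold change versus 0.1% DMSO control, four independent experiments, SD, one-way ANOVA with Bonferroni post-test.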
# [2] = test system: Fibroblast; test: Effect on pro-inflammatory related gene expression in diabetic adult human primary fibroblasts assessed as IL1B mRNA levels at 9.81 uM after 6 hrs by qPCR analysis; assay type: functional
# In short: (§2)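 Primary human dermal fibroblasts (young or adult nondiabetic, adult diabetic donor) were treated for 6 h against a 0.1% DMSO solvent control. RNA from 320 000 cells per sample was measured by Fluidigm Biomark high-throughput qPCR. Values are fold change relative to solvent control, from four independent experiments, with SD. One-way ANOVA with Bonferroni post-test was applied.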
# [3] = test system: Keratinocyte; test: Effect on AQP3 mRNA expression levels in non-diabetic young human primary keratinocytes at 9.81 uM after 6 hrs by qPCR analysis; assay type: functional
# In short: (§3)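 Primary keratinocytes from nondiabetic young and adult and diabetic adult donors; 400 000 cells per sample, 6 h exposure at 1.96 or 9.81 μM. RNA extracted and read on a high-throughput qPCR chip. Results are fold change versus 0.1% DMSO solvent control from 5−7 independent experiments over two donors per group, SD, one-way ANOVA with Bonferroni post-test.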
# [4] = Upregulation of wound healing activity related GM-CSF protein levels in non-diabetic adult human primary keratinocytes at 1.96 uM after 24 hrs by bead-based suspension array analysis; assay type: functional; settings: Keratinocyte
# [5] = test system: Keratinocyte; test: Effect on ECM related gene expression in non-diabetic adult human primary keratinocytes assessed as FBN1 mRNA levels at 1.96 uM after 6 hrs by qPCR analysis; assay type: functional; in short: as §3
# [6] = test system: Keratinocyte; test: Effect on wound healing activity in non-diabetic adult human primary keratinocytes assessed as increase in soluble gp130 part of IL6 receptor protein levels at 1.96 uM after 24 hrs by bead-based suspension array analysis; assay type: functional
# [7] = test system: Fibroblast; test: Effect on transcription factor related gene expression in diabetic adult human primary fibroblasts assessed as JUN mRNA levels at 1.96 uM after 6 hrs by qPCR analysis; assay type: functional
# [8] = test system: Fibroblast; test: Effect on pro-inflammatory related gene expression in non-diabetic young human primary fibroblasts assessed as IL1B mRNA levels at 1.96 uM after 6 hrs by qPCR analysis; assay type: functional
# [9] = test system: Keratinocyte; test: Effect on pro-inflammatory related gene expression in diabetic adult human primary keratinocytes assessed as IL1R1 mRNA levels at 1.96 uM after 6 hrs by qPCR analysis; assay type: functional
# [10] = test system: Keratinocyte; test: Effect on growth factor related gene expression in non-diabetic young human primary keratinocytes assessed as GDF15 mRNA levels at 9.81 uM after 6 hrs by qPCR analysis; assay type: functional
# In short: (§4)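 Primary human keratinocytes (nondiabetic young or adult, diabetic adult donors) were exposed to compound for 6 h, with 0.1% DMSO as solvent control. Total RNA came from 400 000 cells per sample and was assayed on a Fluidigm Biomark high-throughput qPCR chip. Results are fold change vs solvent control, from 2−4 independent experiments on two donors per group, with SD. Groups were compared by one-way ANOVA with Bonferroni post-test.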
# [11] = test system: Keratinocyte; test: Effect on pro-inflammatory related gene expression in non-diabetic young human primary keratinocytes assessed as TNF mRNA levels at 1.96 uM after 6 hrs by qPCR analysis; assay type: functional
# [12] = test system: Keratinocyte; test: Effect on chemokines related gene expression in non-diabetic young human primary keratinocytes assessed as IL8 mRNA levels at 9.81 uM after 6 hrs by qPCR analysis; assay type: functional; in short: as §4
# [13] = test system: Fibroblast; test: Effect on adhesion molecules related gene expression in diabetic adult human primary fibroblasts assessed as VCAM1 mRNA levels at 9.81 uM after 6 hrs by qPCR analysis; assay type: functional
# In short: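 Dermal fibroblasts from nondiabetic adult and diabetic adult donors, exposed for 6 h at 1.96 or 9.81 μM. ICAM-1 and VCAM-1 mRNA measured by standard qRT-PCR, n = 3. Fold change versus 0.1% DMSO control, SD, one-way ANOVA with Bonferroni post-test.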
# [14] = test system: Fibroblast; test: Effect on pro-inflammatory related gene expression in non-diabetic adult human primary fibroblasts assessed as IL6 mRNA levels at 1.96 uM after 6 hrs by qPCR analysis; assay type: functional
# [15] = test system: Keratinocyte; test: Effect on chemokines related gene expression in non-diabetic adult human primary keratinocytes assessed as IL8 mRNA levels at 9.81 uM after 6 hrs by qPCR analysis; assay type: functional
# [16] = test system: Fibroblast; test: Effect on pro-inflammatory related gene expression in diabetic adult human primary fibroblasts assessed as IL1B mRNA levels at 1.96 uM after 6 hrs by qPCR analysis; assay type: functional; in short: as §2
# [17] = test system: Keratinocyte; test: Effect on AQP3 mRNA expression levels in diabetic adult human primary keratinocytes at 1.96 uM after 6 hrs by qPCR analysis; assay type: functional; in short: as §3
# [18] = test system: Fibroblast; test: Effect on antiinflammatory related gene expression in non-diabetic young human primary fibroblasts assessed as NFKBIA mRNA levels at 9.81 uM after 6 hrs by qPCR analysis; assay type: functional; in short: as §1
# [19] = test system: Keratinocyte; test: Effect on pro-inflammatory related gene expression in non-diabetic adult human primary keratinocytes assessed as IL1R1 mRNA levels at 9.81 uM after 6 hrs by qPCR analysis; assay type: functional
# [20] = target: Ras-related C3 botulinum toxin substrate 1 (Homo sapiens) (UniProt P63000); test: Activation of Rac1 in human diabetic primary keratinocytes at 10 nM after 20 mins by immunoblot method
# In short: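 Primary keratinocytes from a diabetic adult donor (NHK-d), exposed 20 min. Lysed in glycerol/Tris pH 7.4/NaCl/NP-40/MgCl2/PMSF buffer and cleared at 4 °C. Supernatant incubated 1 h at 4 °C with glutathione-sepharose beads carrying GST-PAK to pull down active GTP-bound Rac1. Blotted on a 13% gel, probed with anti-Rac1 (1:2.000) and detected by ECL; total Rac1 also measured. CNF1 (2 nM) positive control, n = 3.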
# [21] = test system: Fibroblast; test: Effect on pro-inflammatory related gene expression in diabetic adult human primary fibroblasts assessed as PTGS2 mRNA levels at 1.96 uM after 6 hrs by qPCR analysis; assay type: functional
# [22] = test system: Keratinocyte; test: Effect on pro-inflammatory related gene expression in diabetic adult human primary keratinocytes assessed as IL6 mRNA levels at 1.96 uM after 6 hrs by qPCR analysis; assay type: functional
# [23] = test system: Fibroblast; test: Effect on chemokines related gene expression in non-diabetic young human primary fibroblasts assessed as IL8 mRNA levels at 1.96 uM after 6 hrs by qPCR analysis; assay type: functional; in short: as §2
# [24] = test system: Fibroblast; test: Effect on growth factor related gene expression in diabetic adult human primary fibroblasts assessed as VEGFA mRNA levels at 9.81 uM after 6 hrs by qPCR analysis; assay type: functional; in short: as §2
# [25] = test system: Fibroblast; test: Effect on growth factors related gene expression in non-diabetic young human primary fibroblasts assessed as FGF2 mRNA levels at 9.81 uM after 6 hrs by qPCR analysis; assay type: functional; in short: as §2
# [26] = test system: Fibroblast; test: Effect on pro-inflammatory related gene expression in diabetic adult human primary fibroblasts assessed as IL6 mRNA levels at 1.96 uM after 6 hrs by qPCR analysis; assay type: functional; in short: as §2
# [27] = test system: Keratinocyte; test: Effect on pro-inflammatory related gene expression in diabetic adult human primary keratinocytes assessed as IL1B mRNA levels at 1.96 uM after 6 hrs by qPCR analysis; assay type: functional
smiles,measurement,setting,value
C=C(C)[C@@H]1CC[C@]2(CO)CC[C@]3(C)[C@H](CC[C@@H]4[C@@]5(C)CC[C@H](O)C(C)(C)[C@@H]5CC[C@]43C)[C@@H]12 [BETULIN],fold change (FC),[1],1.4
same,fold change (FC),[2],2.9
same,fold change (FC),[3],1.1
same,Activity,[4],Active
same,fold change (FC),[5],0.9
same,Activity,[6],Active
same,fold change (FC),[7],1.3
same,fold change (FC),[8],3.3
same,fold change (FC),[9],0.8
same,fold change (FC),[10],1.1
same,fold change (FC),[11],4.5
same,fold change (FC),[12],21.8
same,fold change (FC),[13],1.3
same,fold change (FC),[14],278
same,fold change (FC),[15],69.9
same,fold change (FC),[16],7.6
same,fold change (FC),[17],0.8
same,fold change (FC),[18],3.2
same,fold change (FC),[19],0.9
same,Activity,[20],Active
same,fold change (FC),[21],4.1
same,fold change (FC),[22],12.8
same,fold change (FC),[23],23.5
same,fold change (FC),[24],2
same,fold change (FC),[25],1.8
same,fold change (FC),[26],14.9
same,fold change (FC),[27],0.8
